Series [1] in a line: Prodrug conversion in NHBE cells assessed as ((2R,3S,4R,5S)-5-(2-carbamoyl-3-fluoropyridin-4-yl)-3,4-dihydroxytetrahydrofuran-2-yl)methyl tetrahydrogen triphosphate level per million cells at 50 uM after 24 hrs by LC-MS/Ms analysis. The following applies: human. It counts as ADME, cell-based.
Series [2] relates to Influenza A virus. Description: Antiviral activity against Influenza A virus infected in MDCK cells. The format is functional, organism-based. The method, boiled down:
(§1)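 MDCK cells at 1 × 10^4 cells/well in DMEM with 0.3% FBS, 1% penicillin/streptomycin and 1% DMSO. After 24 h, serially diluted compound was added for a further 24 h. Cells were infected with A/WSN/33 at 250 IU/well for 20 h at 37 °C. Supernatant was replaced with 25 μM MUNANA in 33 mM MES, pH 6.5, for 45 min at 30 °C. Reaction stopped with glycine pH 10.5/25% ethanol; fluorescence read at ex 355/em 460 nm. EC50 averaged over n ≥ 2.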

In series [3] the test system is Influenza A virus. Description: Antiviral activity against Influenza A virus A/WSN/33(H1N1) infected in MDCK cells assessed as inhibition of neuraminidase activity using 2'-(4-methylumbelliferyl)-alpha-D-N-acetylneuraminic acid substrate pretreated with cells for 24 hrs followed by viral infection measured after 20 hrs by fluorescence assay. The following applies: A/WSN/1933(H1N1). The format is functional, organism-based. In a few lines:
as §1

Series [4] has as its system MDCK. Put plainly: Prodrug conversion in MDCK cells assessed as ((2R,3S,4R,5S)-5-(2-carbamoyl-3-fluoropyridin-4-yl)-3,4-dihydroxytetrahydrofuran-2-yl)methyl tetrahydrogen triphosphate level per million cells at 50 uM after 24 hrs by LC-MS/Ms analysis. The format is ADME, cell-based, Canis lupus familiaris. The following applies: dog.
The test system of series [5] is MDCK. Put plainly: Prodrug conversion in MDCK cells assessed as ((2R,3S,4R,5S)-5-(2-carbamoyl-3-fluoropyridin-4-yl)-3,4-dihydroxytetrahydrofuran-2-yl)methyl dihydrogen phosphate level per million cells at 50 uM after 24 hrs by LC-MS/Ms analysis. The format is ADME, cell-based, Canis lupus familiaris. The settings on record: dog.
For series [6], the system named is A549. Put plainly: Prodrug conversion in human A549 cells assessed as ((2R,3S,4R,5S)-5-(2-carbamoyl-3-fluoropyridin-4-yl)-3,4-dihydroxytetrahydrofuran-2-yl)methyl dihydrogen phosphate level per million cells at 50 uM after 24 hrs by LC-MS/Ms analysis. It counts as ADME, cell-based. The following applies: a549, 24 h.
The nature of series [7]: Prodrug conversion in NHBE cells assessed as ((2R,3S,4R,5S)-5-(2-carbamoyl-3-fluoropyridin-4-yl)-3,4-dihydroxytetrahydrofuran-2-yl)methyl dihydrogen phosphate level per million cells at 50 uM after 24 hrs by LC-MS/Ms analysis. It counts as ADME, cell-based. The settings on record: human.
Series [8] has as its system Influenza A virus. Put plainly: Antiviral activity against Influenza A virus A/WSN/33(H1N1) infected in human A549 cells. It counts as functional, organism-based. The following applies: A/WSN/1933(H1N1).
For series [9], the system named is A549. Put plainly: Prodrug conversion in human A549 cells assessed as ((2R,3S,4R,5S)-5-(2-carbamoyl-3-fluoropyridin-4-yl)-3,4-dihydroxytetrahydrofuran-2-yl)methyl tetrahydrogen triphosphate level per million cells at 50 uM after 24 hrs by LC-MS/Ms analysis. The format is ADME, cell-based. The settings on record: a549, 24 h.
Series [10] concerns A549. Description: Drug metabolism in human A549 cells assessed as nucleoside triphosphate formation at 50 uM after 24 hrs by LC-MS/Ms analysis. The following applies: a549, 24 h, BLD = below limit of detection. The format is ADME, cell-based.
Series [11] can be described thus: Cytotoxicity against MDCK cells after 10 mins by CellTiter-Glo assay. The format is cell-based, Canis lupus familiaris. The following applies: dog. In a few lines:
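Uninfected cultures run in parallel with the MDCK neuraminidase antiviral assay. CellTiter-Glo reagent added, 10 min at room temperature, luminescence read.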

In series [12] the test system is Lung. Put plainly: Prodrug conversion in Balb/c mouse assessed as ((2R,3S,4R,5S)-5-(2-carbamoyl-3-fluoropyridin-4-yl)-3,4-dihydroxytetrahydrofuran-2-yl)methyl tetrahydrogen triphosphate level in lung at 2 mg/kg, iv measured at 2 hrs post dose by LC-MS/MS analysis. The settings on record: in vivo, BLD = below limit of detection. It counts as ADME, organism-based. In a few lines: (§2)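 Female Balb/c mice (N = 2), fasted overnight, given the prodrug IV at 2 mg/kg in 10% DMSO/60% PEG400/30% water. Under isoflurane anaesthesia, blood sampled at 0.25 and 2 h post dose. Parent nucleoside measured in blood; monophosphate and triphosphate measured in lung.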

Series [13] relates to Lung. Description: Prodrug conversion in Balb/c mouse assessed as ((2R,3S,4R,5S)-5-(2-carbamoyl-3-fluoropyridin-4-yl)-3,4-dihydroxytetrahydrofuran-2-yl)methyl dihydrogen phosphate level in lung at 2 mg/kg, iv measured at 2 hrs post dose by LC-MS/MS analysis. The format is ADME, organism-based. The settings on record: in vivo. In a few lines: as §2
The test system of series [14] is Blood. Description: Prodrug conversion in Balb/c mouse assessed as 4-((2S,3R,4S,5R)-3,4-dihydroxy-5-(hydroxymethyl)tetrahydrofuran-2-yl)-3-fluoropicolinamide level in blood at 2 mg/kg, iv measured at 2 hrs post dose by LC-MS/MS analysis. The following applies: in vivo. It counts as ADME, organism-based. The method, boiled down:
as §2

In series [15] the test system is Blood. Description: Prodrug conversion in Balb/c mouse assessed as 4-((2S,3R,4S,5R)-3,4-dihydroxy-5-(hydroxymethyl)tetrahydrofuran-2-yl)-3-fluoropicolinamide level in blood at 2 mg/kg, iv measured at 0.25 hrs post dose by LC-MS/MS analysis. The following applies: in vivo. It counts as ADME, organism-based. In a few lines:
as §2

Series [16] deals with Influenza A virus. Description: Antiviral activity against Influenza A virus A/WSN/33(H1N1) infected in NHBE cells. The format is functional, organism-based. The settings on record: A/WSN/1933(H1N1).
For series [17], the system named is Lung. Put plainly: Prodrug conversion in Balb/c mouse assessed as ((2R,3S,4R,5S)-5-(2-carbamoyl-3-fluoropyridin-4-yl)-3,4-dihydroxytetrahydrofuran-2-yl)methyl tetrahydrogen triphosphate level in lung at 2 mg/kg, iv measured at 0.25 hrs post dose by LC-MS/MS analysis. The format is ADME, organism-based. The following applies: in vivo. In a few lines: as §2
Series [18] relates to Lung. Description: Prodrug conversion in Balb/c mouse assessed as ((2R,3S,4R,5S)-5-(2-carbamoyl-3-fluoropyridin-4-yl)-3,4-dihydroxytetrahydrofuran-2-yl)methyl dihydrogen phosphate level in lung at 2 mg/kg, iv measured at 0.25 hrs post dose by LC-MS/MS analysis. It counts as ADME, organism-based. The following applies: in vivo. The method, boiled down: as §2
Series [19] can be described thus: Inhibition of human rhinovirus 16 RNA-dependent RNA polymerase assessed as inhibition of [3H]UTP incorporation using HCV 5'-untranslated region RNA template incubated for 2.5 hrs by radiometric assay. Details: species or system rhinovirus A16.
For series [20], the system named is Tni. Description: Binding affinity to recombinant Influenza A virus A/chicken/Nanchang/3-120/01(H3N2) RNA polymerase subunit C-terminal TAP/His6-tagged PA/PB1/PB2 expressed in Tni cells assessed as compound incorporation by measuring 10 to 14-mer product formation using 5'-pApG/14-nucleotide RNA with C as nucleotide as primer/template at 100 uM after 30 mins in presence of [alpha-33P]CTP by PAGE analysis. It counts as cell-based.

For series [21], the system named is Tni. Description: Binding affinity to recombinant Influenza A virus A/chicken/Nanchang/3-120/01(H3N2) RNA polymerase subunit C-terminal TAP/His6-tagged PA/PB1/PB2 expressed in Tni cells assessed as compound incorporation by measuring 14-mer product formation using 5'-pApG/14-nucleotide RNA with U as nucleotide as primer/template at 100 uM after 30 mins in presence of [alpha-33P]CTP by PAGE analysis. It counts as cell-based.

Series [22] in a line: Inhibition of HCV NS5B RNA-dependent RNA polymerase assessed as inhibition of [3H]CTP incorporation using HCV 5'-untranslated region RNA template incubated for 2 hrs. Details: species or system Hepacivirus hominis.
Series [23] can be described thus: Inhibition of recombinant human Norovirus GII.4 RNA-dependent RNA polymerase expressed in Escherichia coli assessed as inhibition of [3H]UTP incorporation using HCV 5'-untranslated region RNA template incubated for 2.5 hrs by radiometric assay.

Experimental findings from ChEMBL document CHEMBL3817756, “Synthesis and Anti-Influenza Activity of Pyridine, Pyridazine, and Pyrimidine C-Nucleosides as Favipiravir (T-705) Analogues” (J Med Chem, 2016) are described below.

As a reminder, the EC50 is the concentration at which the effect is half-maximal. For orientation: CC50 means the concentration at which the toxic effect on the cells reaches its halfway point. The low end stands for greater toxicity to the cells, the high end for lower toxicity to the cells. In general, IC50 refers to the concentration needed to halve the response being measured.

The source made the active and inactive calls. No cut-off for these calls is given here.

Turning to `C[C@H](NP(=O)(OC[C@H]1O[C@@H](c2ccnc(C(N)=O)c2F)[C@H](O)[C@@H]1O)Oc1ccccc1)C(=O)CC1CCCCC1` (some centres not stated), the Drug metabolism entry is “BLD” in [1] (BLD = below limit of detection); “BLD” in series [4] (BLD = below limit of detection); 44.7 pmol in series [5]; 59.5 pmol in series [6]; 42.6 pmol in [7]; “BLD” in series [9] (BLD = below limit of detection). The EC50 was 129 µM in series [2], 129 µM in series [3] and 74.1 µM in series [8].
In the case of `Cn1cc([C@@H]2O[C@H](CO)[C@@H](O)[C@H]2O)c(=O)c(C(N)=O)n1`, the Drug metabolism result in series [10] is on record as “BLD”. This molecule also returned a CC50 at 10 min in series [11] of 291 µM. Further, the EC50 in series [3] was determined as 91 µM.
Turning to `CC(C)(C)C(=O)OCOP(=O)(OCOC(=O)C(C)(C)C)OC[C@H]1O[C@@H](c2ccnc(C(N)=O)c2F)[C@H](O)[C@@H]1O`, the Drug metabolism result in series [12] is “BLD”; in series [13], 792 nM; in series [1] it was 7.22 pmol; in series [14], 422 nM; in series [15] it was 1436 nM; in [4], 179 pmol. Further, the Drug metabolism is 248 pmol in series [5]; less than 60 nM in [17]; 74 pmol in [6]; 113 pmol in [7]; 5 pmol in [9]; 1764 nM in [18]. Further, the EC50 came out at 5.8 µM in series [2], 5.8 µM in series [3], 57.5 µM in series [16] and 34.7 µM in [8]. Moreover, the CC50 at 10 min in series [11] is greater than 400 µM.
In series [11], `COc1c(C(N)=O)ccnc1[C@@H]1O[C@H](CO)[C@@H](O)[C@H]1O` came in with a 50% cytotoxic concentration (CC50) at 10 min of 207 µM. For the same molecule, the EC50 in series [3] came out at 88 µM.
Regarding `NC(=O)c1nccc([C@@H]2O[C@H](COP(=O)(O)OP(=O)(O)OP(=O)(O)O)[C@@H](O)[C@H]2O)c1F`, the figures for the IC50 in series [19], in series [22] and in series [23] were 4 µM, 5.3 µM and 3.5 µM, respectively. The outcome in series [20] and in series [21] was Active.
In the case of `NC(=O)c1nccc([C@@H]2O[C@H](CO)[C@@H](O)[C@H]2O)c1Cl`, in [10], the Drug metabolism result is “BLD”.
For `NC(=O)c1nccc([C@@H]2O[C@H](CO)[C@@H](O)[C@H]2F)c1F`, the midpoint of cytotoxicity in series [11], the CC50 at 10 min, lay at 306 µM. Also, the EC50 in series [3] came to 87 µM.
Regarding `NC(=O)c1nccc([C@@H]2O[C@](F)(CO)[C@@H](O)[C@H]2O)c1F`, the Drug metabolism entry in series [10] is on record as “BLD”. Moreover, half-maximal cytotoxicity in [11] (CC50 at 10 min) was put at 185 µM. Moreover, in series [3], the EC50 amounted to 98 µM.
